# Screens from PubChem.
# This is a sample that favours compounds with a hit; in the whole collection about 1.2% have one here.
# ARFGAP1 inhibitor – inhibitors of rat ARFGAP1 GAP activity, primary screen, biochemical, fluorescence polarization, GDP tracer; ADP-ribosylation factor GTPase-activating protein 1 (Rattus norvegicus), Q62848; Arfgap1-stimulated ARF1 GTP hydrolysis, GDP FP detection; inhibition, % at 16.5 µM; actives 0.26% (n = 360,000); AID 651572, 2012;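 active = inhibition above a per-plate limit, mean inhibition of low control wells plus 3 SD, cut at about 25% in these data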
#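 Material: rat Arfgap1 catalytic domain, aa 1-136; also added: human ARF1(Δ1-17)-GTP substrate; compound dosing: one concentration, 16.5 µM, DMSO 1.26%; incubation: GTP hydrolysis reaction 2 h at 25 °C; measured by: Tracer-displacement fluorescence polarization with EDTA stop, 620/688 nm; evaluation: % inhibition from polarization; repeats: one replicate per compound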
# Rin1 Abl inh – inhibitors of Rin1-Abl protein binding, primary screen, biochemical, TR-FRET; AID 588664, 2011; actives 0.4% (n = 360,000); Tyrosine-protein kinase ABL1 (Homo sapiens) + Ras and Rab interactor 1 (Homo sapiens), …; inhibition, % at 7.35 µM; in the data active = inhibition above about 5%, passing the limit was not always enough
# GalR3 antagonist – GalR3 antagonists in HEK293 cells, primary screen, cell-based, fluorescence readout; HEK293 GalR3-CNG cAMP membrane potential fluorescence; galR3 body fused to GalR1 C-terminus; inhibition, % at 3 µM; Galanin receptor type 3 (Homo sapiens), O60755; actives 0.44% (n = 360,000);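 active = inhibition above the screen-wide average plus 3 SD, cut at about 13% in these data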;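 note: forskolin and galanin both at EC90 stimulate the cells; cAMP rise reported by CNG channel membrane potential dye signal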
# ASAP1 GAP inh – inhibitors of human ASAP1 ArfGAP activity, primary screen, biochemical, fluorescence polarization; actives 0.19% (n = 360,000); ASAP1-stimulated ARF1 GTP hydrolysis, GDP FP detection; Arf-GAP with SH3 domain, ANK repeat and PH domain-containing protein 1 (Homo sapiens), …; inhibition, % at 16.5 µM; in the data active = inhibition above about 25%
# Target sequence (Q9ULH1 325-724 limits assumed): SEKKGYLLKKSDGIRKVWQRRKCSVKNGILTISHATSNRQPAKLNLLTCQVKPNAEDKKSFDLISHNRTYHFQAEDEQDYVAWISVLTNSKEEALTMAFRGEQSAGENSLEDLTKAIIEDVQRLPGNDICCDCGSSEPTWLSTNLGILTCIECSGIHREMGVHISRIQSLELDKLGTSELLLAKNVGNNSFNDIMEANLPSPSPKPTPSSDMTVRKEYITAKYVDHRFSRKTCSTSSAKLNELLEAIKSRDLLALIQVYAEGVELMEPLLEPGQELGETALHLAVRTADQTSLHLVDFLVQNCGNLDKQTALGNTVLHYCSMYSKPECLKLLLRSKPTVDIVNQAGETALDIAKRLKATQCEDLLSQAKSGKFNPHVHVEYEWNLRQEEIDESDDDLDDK
# ARFGAP1 confirm – ARFGAP1 inhibitor hit confirmation, biochemical, fluorescence polarization, triplicate; shares compounds with ARFGAP1 inhibitor; ARFGAP1-stimulated ARF1 GTP hydrolysis, GDP tracer FP; inhibition, % at 16.5 µM; actives 30% (n = 890);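 active = average inhibition over triplicates above the hit cutoff set in the earlier primary screen, cut at about 25% in these data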
# Numbers stand for hits; - = inactive; . = no result given.
SMILES,ARFGAP1 inhibitor,Rin1 Abl inh,GalR3 antagonist,ASAP1 GAP inh,ARFGAP1 confirm
COC(=O)C1=C(C)N(C)C(=NCc2ccccc2)NC1c1ccccc1C(F)(F)F (stereo not given),-,.,-,-,.
Cc1ccc(/C=C(\CCC(=O)O)c2nc3ccccc3s2)cc1[N+](=O)[O-],31,-,-,-,39
CNC(C)C#Cc1ccc2oc3cccc(OC)c3c(=O)c2c1 (stereo not given),-,-,-,-,.
COc1ccc(C=C2SC(=O)NC2=O)cc1OC,-,-,-,-,.
O=C(NCc1cccs1)c1cc2c(s1)-c1ccccc1OC2,47,-,-,-,47
COc1ccc(NC(=O)Cn2nnc(C(=O)Nc3ccc(F)c(Cl)c3)c2N)cc1,27,-,-,-,36
CC(C)(C)c1ccc(C(=O)NCCCn2ccnc2)cc1,-,-,-,-,.
COc1cc2oc(-c3ccc(O)cc3)cc(=O)c2c(O)c1OC,36,-,-,-,-
CCCCCn1c(=O)[nH]c2cc(C(=O)N3CCN(C(=O)OCC)CC3)ccc2c1=O,25,-,-,-,-
Cc1ccc(C2C(C#N)=C(N)Oc3cc4c(cc32)OCO4)cc1 (stereo not given),25,-,-,-,-
COC(=O)[C@H](Cc1ccccc1)N1CC(N2CCCC2)CS1(=O)=O (stereo not given in full),-,.,-,-,.
C=CCn1c2ccccc2c2nnc(SCCCn3c(=O)[nH]c4ccccc43)nc21,40,-,-,-,-
CC(=O)CCN1CCSCCS1(=O)=O,-,.,-,-,.
CCCCCCC12C(=Cc3cc(C)ccc31)c1ccccc1C(CC(=O)NCc1ccccc1)N2C(=O)OC (stereo not given),-,.,-,-,.
O=C(N[C@H](C(=O)N1CCC[C@H]1C(=O)NCCc1ccccc1Cl)c1ccccc1)c1ccco1,-,.,-,-,.
COc1ccc(-c2nc(C(=O)NCCCN3CCOCC3)cc3c2[nH]c2ccccc23)cc1OC,28,-,-,-,-
CNC(C)C#Cc1ccc2sc3cccc(OC)c3c(=O)c2c1 (stereo not given),28,-,-,-,-
CCN(CC)C(=O)[C@H]1C[C@@H]2[C@H](C[C@@H](c3ccccc3)[C@H]1C)N(c1ccc(F)cc1)C(=O)N2CCCOc1ccccc1,-,.,-,-,.
COc1ccc(Cl)cc1NC(=O)c1nnn(CC(=O)Nc2ccc3c(c2)OCO3)c1N,94,-,-,-,132
CC(C)c1cccc(C(C)C)c1NC(=O)OC1CCCCC1,28,-,-,-,-
COc1cc(/C=N/Nc2ccc(C(F)(F)F)cn2)ccc1O,29,-,-,-,-
Cc1ccc(N/C(N)=N/c2nc(C)cc(C)n2)cc1,-,-,-,-,.
Nc1ccc2nc(-c3cccc(-c4nc5ccc(N)cc5[nH]4)c3)[nH]c2c1,60,-,-,-,106
O=C(Cn1c2ccccc2c(=O)c2ccccc21)N/N=C/c1ccc(N2CCCC2)c([N+](=O)[O-])c1,-,-,-,-,.
CCS(=O)(=O)C(=C1NCCO1)S(=O)(=O)CC,25,-,-,-,-
SMILES,ARFGAP1 inhibitor,Rin1 Abl inh,GalR3 antagonist,ASAP1 GAP inh,ARFGAP1 confirm
COC(=O)C1=C(C)N(Cc2ccccc2C(F)(F)F)C(=NCc2ccc(C(F)(F)F)cc2)NC1c1ccccc1 (stereo not given),-,.,-,-,.
C[C@@H]1CN([C@@H](C)CO)C(=O)CCCn2cc(nn2)CO[C@H]1CN(C)C(=O)Nc1ccc(C(F)(F)F)cc1,-,.,-,-,.
O=C(NCc1ccc(Cl)cc1)C(=O)NCC(c1ccco1)N1CCOCC1 (stereo not given),30,-,-,-,-
CNS(=O)(=O)c1cccc(C(=O)NCC(c2cccs2)N2CCOCC2)c1 (stereo not given),26,-,-,-,-
Cc1cc(-n2c(C)cc(C(=O)CSc3nc(N)cc(=O)[nH]3)c2C)no1,-,-,-,-,.
CCNC(=O)NC(=O)C(C)Sc1nc2cc(C(=O)OC)ccc2c(=O)n1-c1ccccc1 (stereo not given),27,-,-,-,-
